Source: ChEMBL document CHEMBL3286337, “Synthesis, biological evaluation and structure-activity relationships of new phthalazinedione derivatives with vasorelaxant activity” (Eur J Med Chem, 2014)
Calls of active or inactive are those of the source. The calls are words filed in the database; no cut-off is given here.

Experiments:
Aorta [1] = experiment: Vasorelaxant activity in Wistar rat endothelium-denuded thoracic aortic rings assessed as inhibition of phenylephrine-induced contraction; format: functional, tissue-based
Aorta [2] = experiment: Vasorelaxant activity in Wistar rat endothelium-intact thoracic aortic rings assessed as inhibition of phenylephrine-induced contraction; format: functional, tissue-based
Aorta [3] = experiment: Vasorelaxant activity in Wistar rat endothelium-intact thoracic aortic rings assessed as inhibition of phenylephrine-induced contraction at 200 uM; format: functional
Aorta [4] = experiment: Vasorelaxant activity in Wistar rat endothelium-denuded thoracic aortic rings assessed as inhibition of phenylephrine-induced contraction at 200 uM; format: functional, tissue-based
Aorta [5] = experiment: Vasorelaxant activity in Wistar rat endothelium-denuded thoracic aortic rings assessed as inhibition of phenylephrine-induced contraction relative to endothelium-intact thoracic aortic rings in presence of 1 uM of acetylcholine; format: functional
[6] = Cytotoxicity against rat A7r5 cells assessed as reduction of cell viability at 25 uM after 24 hrs by MTT assay; format: cell-based; settings: a7r5, 24 h
Method in brief: (§1)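 A7r5 embryonic rat aorta smooth muscle cells seeded at 20 × 10^3/cm^2 and incubated overnight. Compounds added with DMSO (1%) for 24 h; untreated cells served as negative control. MTT solution (5 mg/ml in PBS) added, 2 h at 37 C, absorbance read at 540 nm. Viability = A(treatment)/A(negative control) × 100%. Mean ± S.E.M of at least 5 experiments.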

[7] = Cytotoxicity against rat A7r5 cells assessed as reduction of cell viability at 50 uM after 24 hrs by MTT assay; format: cell-based; settings: a7r5, 24 h; method in brief: as §1

SMILES | EC50 (Aorta [1]) [µM] | EC50 (Aorta [2]) [µM] | other results
CN1C(=O)CN=C(c2ccccc2)c2cc(Cl)ccc21 [DIAZEPAM] | 77.2 | 69 | –
Cn1c(=O)c2cccc(Cl)c2c(=O)n1CCN | – | – | inhibition at 200 µM (Aorta [3]): 50%; inhibition (Aorta [4]): inactive
Cn1c(=O)c2cccc(Cl)c2c(=O)n1CCCN | – | 44.7 | inhibition (Aorta [4]): inactive
Cn1c(=O)c2ccccc2c(=O)n1CCCN=[N+]=[N-] | 3.71 | 2.35 | –
Nc1cc(-c2ccncc2)c[nH]c1=O [INAMRINONE] | 28 | 17 | –
Cn1c(=O)c2ccccc2c(=O)n1CCBr | 8.46 | 1.7 | –
Cn1c(=O)c2c(Cl)cccc2c(=O)n1CCCN | 30.2 | 8.51 | inhibition (INH) (Aorta [5]): 53.6%
NNc1nncc2ccccc12 [HYDRALAZINE] | 1320 | 1180 | –
Cn1c(=O)c2ccccc2c(=O)n1CCN=[N+]=[N-] | 15.9 | 10 | –
Cn1c(=O)c2ccccc2c(=O)n1CCCNC(=O)OC(C)(C)C | 23.6 | 3.96 | –
Cn1c(=O)c2ccccc2c(=O)n1CCN | – | – | inhibition at 200 µM (Aorta [3]): 50%; inhibition (Aorta [4]): inactive
Cn1c(=O)c2ccccc2c(=O)n1CCNC(=O)OC(C)(C)C | 14.6 | 2.44 | –
Cn1[nH]c(=O)c2cccc(Cl)c2c1=O | – | – | inhibition (Aorta [3]): inactive; inhibition (Aorta [4]): inactive
Cn1c(=O)c2c(Cl)cccc2c(=O)n1CCCN=[N+]=[N-] | 11.7 | 2.33 | –
Cn1c(=O)c2c(Cl)cccc2c(=O)n1CCNC(=O)OC(C)(C)C | 5.57 | 2.53 | Activity [6]: Non-toxic; Activity [7]: Toxic
Cn1c(=O)c2c(Cl)cccc2c(=O)n1CCCBr | 27.2 | 6.61 | –
Cn1c(=O)c2c(Cl)cccc2c(=O)n1CCBr | 32.5 | 7.35 | –
Cn1c(=O)c2ccccc2c(=O)n1CCCBr | 15.5 | 3.1 | –
Cn1c(=O)c2c(Cl)cccc2c(=O)n1CCN=[N+]=[N-] | 13.1 | 4.12 | –
Cn1c(=O)c2cccc(Cl)c2c(=O)n1CCCN=[N+]=[N-] | 7.44 | 4.31 | Activity [6]: Non-toxic; Activity [7]: Toxic
Cn1c(=O)c2c(Cl)cccc2c(=O)n1CCN | – | 48.7 | inhibition (Aorta [4]): inactive
Cn1c(=O)c2c(Cl)cccc2c(=O)n1CCCNC(=O)OC(C)(C)C | 4.85 | 2.15 | Activity [6]: Non-toxic; Activity [7]: Toxic
Cn1c(=O)c2cccc(Cl)c2c(=O)n1CCBr | 20.2 | 7.95 | –
Cn1[nH]c(=O)c2c(Cl)cccc2c1=O | – | – | inhibition (Aorta [3]): inactive; inhibition (Aorta [4]): inactive
Cn1c(=O)c2cccc(Cl)c2c(=O)n1CCN=[N+]=[N-] | 13.2 | 6.35 | –
Cn1c(=O)c2cccc(Cl)c2c(=O)n1CCCNC(=O)OC(C)(C)C | 18.2 | 4.78 | Activity [6]: Non-toxic; Activity [7]: Toxic
Cn1c(=O)c2cccc(Cl)c2c(=O)n1CCNC(=O)OC(C)(C)C | 13.3 | 3.45 | Activity [6]: Non-toxic; Activity [7]: Toxic
Cn1[nH]c(=O)c2ccccc2c1=O | – | – | inhibition (Aorta [3]): inactive; inhibition (Aorta [4]): inactive
Cn1c(=O)c2ccccc2c(=O)n1CCCN | – | – | inhibition at 200 µM (Aorta [3]): 50%; inhibition (Aorta [4]): inactive
Cn1c(=O)c2cccc(Cl)c2c(=O)n1CCCBr | 6.71 | 3.36 | –
